Bioassay records as filed in PubChem BioAssay.
RanGTP-Impb inh: disruptors of Ran-importin-beta complex formation – biochemical, FRET, CFP-Ran, YFP-importin-beta, homogeneous, primary screen; cell-free CFP-Ran/YFP-importin-beta FRET ratio; inhibition, % (test concentration not listed); 300,000 tested, 1.1% active; AID 2216;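 active means more than half of the replicate wells show a fall in the fluorescence ratio signal beyond about 16%, limit read from the data, passing the limit was not always enough; inconclusive means exactly half of the replicate wells pass the set limit; inactive means fewer than half of replicates pass the limit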;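 further: 0% = DMSO wells and 100% = Ran loaded with GDP instead of GTP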
KLK7 zymogen act: activators of human kallikrein-7 zymogen. 370,000 tested, 0.9% active. purified proKLK7, EDANS-DABCYL substrate fluorescence; 100% is mature enzyme control, 0% vehicle. P49862. activation, % at 7 µM;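 active means activation above the mean of all tested compounds plus 3 SD, computed per campaign excluding outliers beyond control limits, cut at about 13% in these data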
Runt-SMMHC FRET: blocks binding of human RUNX1 Runt domain to CBFb-SMMHC; Q01196+Q13951; Cerulean-Runt/Venus-CBFb-SMMHC FRET ratio 530/480, 1 h; inhibition, % at 20 µM; 220,000 tested, 0.74% active;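 active means mean inhibition across duplicate retests at 20 µM reaching about 50%, limit read from the data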;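 further: 0% = DMSO wells and 100% = wells with excess untagged CBFb-SMMHC; inhibitors lower the FRET ratio by blocking Runt binding to CBFb-SMMHC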
Target sequence (Q01196 whole entry, looked up, the tested form may be a part): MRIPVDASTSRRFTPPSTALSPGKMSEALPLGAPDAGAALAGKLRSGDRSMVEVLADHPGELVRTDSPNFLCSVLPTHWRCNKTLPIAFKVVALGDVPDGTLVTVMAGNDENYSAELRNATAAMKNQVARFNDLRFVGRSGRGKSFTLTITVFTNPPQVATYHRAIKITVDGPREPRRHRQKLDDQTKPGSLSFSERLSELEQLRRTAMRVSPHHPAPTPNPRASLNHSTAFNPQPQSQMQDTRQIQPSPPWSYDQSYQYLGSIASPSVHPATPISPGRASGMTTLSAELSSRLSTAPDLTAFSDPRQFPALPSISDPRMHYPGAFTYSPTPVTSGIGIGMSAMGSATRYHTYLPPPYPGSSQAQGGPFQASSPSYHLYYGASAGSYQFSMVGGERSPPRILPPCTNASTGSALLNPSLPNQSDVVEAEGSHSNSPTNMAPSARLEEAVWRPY
Target sequence (Q13951 whole entry, looked up, the tested form may be a part): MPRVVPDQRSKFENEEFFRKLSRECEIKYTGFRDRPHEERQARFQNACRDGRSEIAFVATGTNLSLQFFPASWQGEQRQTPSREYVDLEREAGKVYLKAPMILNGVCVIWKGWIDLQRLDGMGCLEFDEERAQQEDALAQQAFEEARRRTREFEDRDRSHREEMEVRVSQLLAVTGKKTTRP
Wee1 stabilizer: human Wee1 degradation inhibition, primary screen. HeLa Luc-Wee1K328M stability, luciferase luminescence; 100% = proteasome inhibitor MG132 effect. reporter increase, % at 5 µM. 220,000 tested, 1.2% active;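 active means activation above the mean of all tested compounds plus 3 SD, set per screening run, cut at about 8.8% in these data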;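 further: cells exposed to compound for 20 h before luminescence read; 0% = DMSO alone and 100% = MG132 at 30 µM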
AI-2 QS modul: modulates the Vibrio harveyi AI-2 quorum sensing system | Vibrio harveyi JMH597 AI-2 luminescence/OD600 ratio, 9 h; hits give low values; strain lacks LuxN and CqsS sensors; 0 = neutral-control median | activity change, % at 7.5 µM | 300,000 tested, 0.4% active | AID 2094; in the data active means activity change below about -75%, passing the limit was not always enough; inconclusive means no clear call, values can overlap the other calls;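 further: luminescence divided by OD600 gain over 9 h not by final OD600 alone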
Runt-CBFb FRET: inhibitors of human RUNX1 Runt domain binding to CBFb | inhibition, % at 20 µM | 220,000 tested, 0.46% active | Cerulean-Runt/Venus-CBFb FRET ratio 530/480, 1 h | Q01196+Q13951 | AID 1496;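 active means inhibition over about 50% at 20 µM in the single-dose screen, limit read from the data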;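 further: 0% = DMSO wells and 100% = excess unlabeled CBFb competitor control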
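Assay system: Cerulean-tagged RUNX1 Runt domain (FRET donor) fusion protein / Amount: 100 nM each of Venus-CBFb and Cerulean-Runt domain / Medium: Tris buffer pH 7.5 with salts and BSA / Also added: Venus-CBFb 100 nM / Schedule: 1 h complex formation plus 1 h compound treatment, room temperature / Signal: FRET fluorescence / Read-out: loss of energy transfer signal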
KLK7 act conf: confirmation of human kallikrein-7 zymogen activators. shares compounds with KLK7 zymogen act. purified proKLK7, EDANS-DABCYL substrate fluorescence; scaled: vehicle 0, mature enzyme 100. activation, % at 7 µM. 3,200 tested, 68% active. AID 686949;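 active means activation, as change over the incubation, above the mean of all tested compounds plus 3 SD, cut at about 13% in these data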
EDANS interfere: optically interferes with EDANS-DABCYL signal, flagging KLK7 hits; shares compounds with KLK7 zymogen act; EDANS-DABCYL substrate fluorescence interference, no enzyme, 4 h; solvent 0%, active enzyme control 100%; activation, % at 7 µM; 3,200 tested, 80% active; AID 686952;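 active means activation above the all-compound mean plus 3 SD, ignoring values outside control-based bounds, cut at about 4.8% in these data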;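 further: value is the 4 h activation minus the activation read at time zero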
K7 EDANS ctr: counter-screen for kallikrein-7 activators: EDANS-DABCYL interference, dose response; shares compounds with KLK7 zymogen act; EDANS-DABCYL peptide fluorescence interference, no enzyme; EC50, µM; 250 tested, 20% active;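 active means compounds that raise the fluorescence signal in this interference counterscreen, with EC50 at or below 10 µM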;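 further: intact quenched peptide substrate alone read at 355 nm excitation and 520 nm emission; signal is fluorescence gain from T0 to T4 after four hours at room temperature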
An asterisk follows results filed as active; i = inactive; ? = inconclusive; . = no result given. A selection: hits, their analogues and other compounds. The true share with any hit is near 2.9%.

SMILES | RanGTP-Impb inh | KLK7 zymogen act | Runt-SMMHC FRET | Wee1 stabilizer | AI-2 QS modul | Runt-CBFb FRET | KLK7 act conf | EDANS interfere | others
COc1cc2c(cc1OC)C(=O)CCS2 | 2 | 14* | 1 | 4 | 53 | 2 | 16* | 22*
O=C(O)CCN1c2cccc3cccc(c23)S1(=O)=O | -1 | 16* | . | . | 12 | . | 19* | 11* | K7 EDANS ctr=>69
C[C@H]1C(c2ccc(F)cc2)=NN(c2ccccc2)[C@@H]1CO | . | 23* | . | . | . | . | -13 | -26
Cn1cccc1C1NC(=O)c2c(sc3c2CCC(C(C)(C)C)C3)N1 (configuration not stated) | -2 | 0 | 1 | -2 | 30 | 3 | . | .
CC(C)CCNC(=O)c1cc2c(=O)n3ccccc3nc2s1 | ? | 63* | . | . | 1 | . | 33* | 41*
Cc1ccc(CS(=O)(=O)CCC(=O)N2CCOCC2)cc1 | 1 | 0 | -1 | -2 | 12 | -1 | . | .
O=C(NCCCN1CCOCC1)c1cc2c(s1)-c1ccccc1OC2 | 1 | 47* | . | . | 8 | . | 68* | 65*
O=C(Nc1cc(Cl)cc(Cl)c1)N1CCCC1 | -2 | 0 | -2 | 1 | -4 | -1 | . | .
CC[C@]12c3[nH]c4cc(-c5ccco5)ccc4c3CCN1C(=O)[C@@H](CC(=O)NCCc1ccccn1)C[C@@H]2C(=O)N1CCN(C(=O)C2CC2)CC1 | . | 137* | . | . | . | . | 104* | 124*
COC(=O)c1sccc1NC(=O)/C=C/c1ccc(Cl)cc1 | ? | 0 | -3 | -1 | 2 | 0 | . | .
CN1CCC(=C2c3ccccc3Sc3ccccc32)CC1 | . | 1 | . | . | . | . | . | .
Cc1oc2c(c(C)cc3oc(=O)c(CC(=O)N[C@H](C(=O)O)C(C)C)c(C)c32)c1C | 0 | 15* | . | . | 8 | . | 6 | 13*
COc1ccc(Br)cc1S(=O)(=O)NCCN1CCOCC1 | ? | 42* | -2 | -3 | 9 | -1 | 0 | 0
OCc1nc2nc(Cl)c(Cl)nc2[nH]1 | 13 | 0 | 22 | -3 | 24 | 10 | . | .
O=C1CCC(=O)N1c1nc2n(n1)C(c1ccccc1)C=C(c1ccc(Br)cc1)N2 (configuration not stated) | -14 | 30* | -90 | 3 | 25 | -9 | 64* | 47*
O=C1c2cccc3cccc(c23)C(=O)N1OS(=O)(=O)c1ccccc1 | 3 | 26* | 8 | 0 | 15 | 1 | -179 | -10
Cc1ccc(-c2cc(C(=O)NCc3ccco3)c3ccccc3n2)o1 | -1 | 18* | 27 | -2 | 41 | 27 | -11 | -2
CCOC(=O)CNS(=O)(=O)c1ccc2c3c(cccc13)C(=O)N2CC | 21* | 77* | 86* | 2 | 13 | 0 | 64* | 69*
CCC1(C)Cc2ccccc2-c2nc(NCCO)[nH]c(=O)c21 (configuration not stated) | -2 | 23* | 0 | 1 | 10 | 2 | -24 | -31
CC(C)(C)NC(=O)C[C@H]1C[C@H](C(=O)N2CCCCC2)[C@@]2(C)c3[nH]c4cc(-c5ccco5)ccc4c3CCN2C1=O | . | 77* | . | . | . | . | 74* | 79*
Cc1cccc(C2Nc3ccccc3C(=O)N2c2ccc(F)cc2)n1 (configuration not stated) | -3 | 28* | 5 | 1 | 11 | 2 | 23* | 21*
O=C(O)c1cc2ccc3ccccc3c2oc1=O | ? | 31* | 97* | 0 | 39 | 28 | 79* | 82*
O=C(COc1ccccc1)Nc1cccc2c1CCCC2 | 2 | 0 | 3 | -2 | 21 | 1 | . | .
CCc1cc(=O)oc2cc(OC(=O)c3ccco3)ccc12 | 6 | 353* | . | . | 12 | . | 788* | 761*
CCn1nc2cc(C(=O)NCCc3cccs3)ccc2c1OC | 2 | 18* | -7 | 6 | 19 | . | 8 | 3
SMILES | RanGTP-Impb inh | KLK7 zymogen act | Runt-SMMHC FRET | Wee1 stabilizer | AI-2 QS modul | Runt-CBFb FRET | KLK7 act conf | EDANS interfere | others
COCc1cn(CC[C@@H]2CC[C@@H](NC(=O)Nc3ccc4c(c3)OCO4)[C@@H](CO)O2)nn1 | . | 0 | . | . | . | . | . | .
O=C(O)CCCC(=O)N1N=C(c2ccccc2)CC1c1cccs1 (configuration not stated) | 0 | 1 | -2 | 2 | 14 | 4 | . | .
COc1ccc2cc(CN(CCCN3CCOCC3)Cc3nnnn3C3CCCC3)c(=O)[nH]c2c1 | 2 | 16* | 37 | -2 | 15 | 21 | 1 | 1
Cn1c(/C=C/c2ccc(Br)cc2)c([N+](=O)[O-])c(=O)n(C)c1=O | -3 | -1 | . | . | -1 | . | . | .
CC(C)n1nc(C(=O)Oc2ccc(Cl)cc2)c2ccccc2c1=O | 4 | 0 | -7 | -2 | 12 | 0 | . | .
Cc1ccc(S(=O)(=O)NN2C(=O)c3ccccc3NC2c2ccccc2)cc1 (configuration not stated) | 4 | 17* | 4 | 0 | 3 | 0 | 4 | 4.9*
Cc1cc(C)c2c(N)c3cccc(C)c3nc2n1 | 126* | 15* | 79* | 3 | 14 | 5 | 46* | 42*
CCCn1c(C)nc2c(c1=O)c1nc3ccccc3nc1n2CCc1ccccc1 | . | . | . | 5 | . | . | . | .
COC(=O)c1ccc(-c2nc3ccccc3[nH]2)cc1 | 1 | 43* | 3 | 1 | 4 | -1 | 79* | 73*
COc1ccc(CCn2c(=N)c(C(=O)NCCN3CCOCC3)cc3c(=O)n4cccc(C)c4nc32)cc1OC | 11 | 1 | . | . | 11 | . | . | .
CCOC(=O)Nc1ccc2c(COC(=O)CNS(=O)(=O)c3cccc(Br)c3)cc(=O)oc2c1 | 4 | 15* | 8 | 0 | 1 | -4 | 30* | 34*
CCOc1ccc(S(=O)(=O)Nc2cccc(C(=O)NCCCn3ccnc3)c2)cc1 | . | 0 | . | . | . | . | . | .
CCS(=O)(=O)Nc1ccc(-c2nc3cccnc3s2)cc1 | 2 | 64* | 74* | 0 | 6 | 32 | 60* | 68*
CC[C@]12c3[nH]c4cc(-c5ccco5)ccc4c3CCN1C(=O)[C@@H](CC(=O)NC(C)(C)C)C[C@@H]2C(=O)N1CCN(C(=O)C2CC2)CC1 | . | 144* | . | . | . | . | 203* | 163*
COc1ccccc1CNS(=O)(=O)c1ccc(-n2cccn2)cc1 | -6 | 0 | . | . | 3 | . | . | .
CN(C)Cc1ccccc1-c1cccc2nccn12 | . | 19* | . | . | . | . | 2 | 3
